According to ChEMBL document CHEMBL3421560, “Search for factors affecting antibacterial activity and toxicity of 1,2,4-triazole-ciprofloxacin hybrids” (Eur J Med Chem, 2015):
Values after ≈ are worked out from the molar mass of the structure shown.

Key:
Staphylococcus aureus [1] = experiment: Antimicrobial activity against methicillin-susceptible Staphylococcus aureus ATCC 25923 after 18 hrs by broth microdilution method; type: functional; conditions: ATCC 25923, 18 h
Staphylococcus aureus [2] = experiment: Antimicrobial activity against methicillin-susceptible Staphylococcus aureus ATCC 6538 after 18 hrs by broth microdilution method; type: functional; conditions: ATCC 6538, 18 h
Staphylococcus aureus [3] = experiment: Antimicrobial activity against Staphylococcus aureus Microbank 14001 after 18 hrs by broth microdilution method; type: functional; conditions: Microbank 14001, 18 h
[4] = test system: Staphylococcus epidermidis; experiment: Antimicrobial activity against Staphylococcus epidermidis ATCC 12228 after 18 hrs by broth microdilution method; type: functional; conditions: ATCC 12228, 18 h
Bacillus subtilis = experiment: Antimicrobial activity against Bacillus subtilis […] after 18 hrs by broth microdilution method; type: functional
Bacillus cereus = experiment: Antimicrobial activity against Bacillus cereus ATCC 10876 after 18 hrs by broth microdilution method; type: functional; conditions: ATCC 10876, 18 h
Micrococcus luteus = experiment: Antimicrobial activity against Micrococcus luteus ATCC 10240 after 18 hrs by broth microdilution method; type: functional; conditions: ATCC 10240, 18 h
Staphylococcus aureus [5] = experiment: Ratio of MBC for methicillin-susceptible Staphylococcus aureus ATCC 25923 to MIC for methicillin-susceptible Staphylococcus aureus ATCC 25923; type: functional
In short: (§1)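 MBC taken as lowest concentration giving >99.9% CFU reduction of the initial inoculum; value is MBC divided by MIC for the same strain.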

Staphylococcus aureus [6] = experiment: Ratio of MBC for methicillin-susceptible Staphylococcus aureus ATCC 6538 to MIC for methicillin-susceptible Staphylococcus aureus ATCC 6538; type: functional; in short: as §1
Staphylococcus aureus [7] = experiment: Ratio of MBC for Staphylococcus aureus Microbank 14001 to MIC for Staphylococcus aureus Microbank 14001; type: functional; in short: as §1
Escherichia coli = experiment: Antimicrobial activity against Escherichia coli ATCC 25922 after 18 hrs by broth microdilution method; type: functional; conditions: ATCC 25922, 18 h
Klebsiella pneumoniae = experiment: Antimicrobial activity against Klebsiella pneumoniae ATCC 13883 after 18 hrs by broth microdilution method; type: functional; conditions: ATCC 13883, 18 h
Proteus mirabilis = experiment: Antimicrobial activity against Proteus mirabilis ATCC 12453 after 18 hrs by broth microdilution method; type: functional; conditions: ATCC 12453, 18 h
Pseudomonas aeruginosa = experiment: Antimicrobial activity against Pseudomonas aeruginosa ATCC 9027 after 18 hrs by broth microdilution method; type: functional; conditions: ATCC 9027, 18 h
HEK293 = experiment: Cytotoxicity against HEK293 cells after 72 hrs by MTT assay; type: cell-based; conditions: Homo sapiens, HEK293, 48 h; in the assay text read “48 hrs” for “72 hrs”
In short: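 HEK-293 (ATCC CRL-1573) in MEM with 10% FBS plus penicillin/streptomycin, seeded 3 x 10^5 cells/well, 24 h at 37 °C, 5% CO2. Treated with compounds diluted from 50 mg/mL DMSO stock into medium with 2% FBS for 48 h. Viability by MTT formazan readout; EC50 relative to control cells, mean ± SD of three independent experiments.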

| SMILES | MIC (Staphylococcus aureus [1]) [µM] | MIC (Staphylococcus aureus [2]) [µM] | MIC (Staphylococcus aureus [3]) [µM] | MIC [4] [µM] | MIC (Bacillus subtilis) [µM] | MIC (Bacillus cereus) [µM] | MIC (Micrococcus luteus) [µM] | Ratio (Staphylococcus aureus [5]) | Ratio (Staphylococcus aureus [6]) | Ratio (Staphylococcus aureus [7]) | MIC (Escherichia coli) [µM] | MIC (Klebsiella pneumoniae) [µM] | MIC (Proteus mirabilis) [µM] | MIC (Pseudomonas aeruginosa) [µM] | EC50 (HEK293) [µM] |
| --- | --- | --- | --- | --- | --- | --- | --- | --- | --- | --- | --- | --- | --- | --- | --- |
| O=C(O)c1cn(C2CC2)c2cc(N3CCN(Cn4nc(-c5cccc(O)c5)n(-c5ccc(F)cc5)c4=S)CC3)c(F)cc2c1=O | 0.76 (≈ 0.479 µg/mL) | 0.38 (≈ 0.24 µg/mL) | 0.38 (≈ 0.24 µg/mL) | 0.19 (≈ 0.12 µg/mL) | 0.095 (≈ 0.0599 µg/mL) | 0.19 (≈ 0.12 µg/mL) | 1.55 (≈ 0.978 µg/mL) | <=4 | <=4 | <=4 | 0.012 (≈ 0.00757 µg/mL) | 0.048 (≈ 0.0303 µg/mL) | 0.024 (≈ 0.0151 µg/mL) | 0.38 (≈ 0.24 µg/mL) | – |
| O=C(O)c1cn(C2CC2)c2cc(N3CCN(Cn4nc(-c5cccc(O)c5)n(-c5ccc(Cl)cc5)c4=S)CC3)c(F)cc2c1=O | 0.76 (≈ 0.492 µg/mL) | 0.37 (≈ 0.239 µg/mL) | 0.37 (≈ 0.239 µg/mL) | 0.093 (≈ 0.0602 µg/mL) | 0.093 (≈ 0.0602 µg/mL) | 0.18 (≈ 0.116 µg/mL) | 1.51 (≈ 0.977 µg/mL) | <=4 | <=4 | <=4 | 0.012 (≈ 0.00777 µg/mL) | 0.046 (≈ 0.0298 µg/mL) | 0.024 (≈ 0.0155 µg/mL) | 0.37 (≈ 0.239 µg/mL) | – |
| O=C(O)c1cn(C2CC2)c2cc(N3CCN(Cn4nc(-c5cccc(O)c5)n(Cc5ccc(Cl)cc5)c4=S)CC3)c(F)cc2c1=O | 1.48 (≈ 0.979 µg/mL) | 1.48 (≈ 0.979 µg/mL) | 1.48 (≈ 0.979 µg/mL) | 0.18 (≈ 0.119 µg/mL) | 0.18 (≈ 0.119 µg/mL) | 0.18 (≈ 0.119 µg/mL) | 2.95 (≈ 1.95 µg/mL) | <=4 | <=4 | <=4 | 0.023 (≈ 0.0152 µg/mL) | 0.18 (≈ 0.119 µg/mL) | 0.023 (≈ 0.0152 µg/mL) | 0.36 (≈ 0.238 µg/mL) | – |
| COc1ccc(-n2c(-c3cccc(O)c3)nn(CN3CCN(c4cc5c(cc4F)c(=O)c(C(=O)O)cn5C4CC4)CC3)c2=S)cc1 | 0.74 (≈ 0.476 µg/mL) | 0.37 (≈ 0.238 µg/mL) | 0.093 (≈ 0.0598 µg/mL) | 0.19 (≈ 0.122 µg/mL) | 0.37 (≈ 0.238 µg/mL) | 0.19 (≈ 0.122 µg/mL) | 1.52 (≈ 0.977 µg/mL) | <=4 | <=4 | <=4 | 0.006 (≈ 0.00386 µg/mL) | 0.093 (≈ 0.0598 µg/mL) | 0.047 (≈ 0.0302 µg/mL) | 0.19 (≈ 0.122 µg/mL) | 114 |
| O=C(O)c1cn(C2CC2)c2cc(N3CCN(Cn4nc(-c5ccc(O)cc5)n(-c5ccccc5)c4=S)CC3)c(F)cc2c1=O | 1.6 (≈ 0.98 µg/mL) | 0.39 (≈ 0.239 µg/mL) | 0.39 (≈ 0.239 µg/mL) | 0.098 (≈ 0.06 µg/mL) | 0.024 (≈ 0.0147 µg/mL) | 0.098 (≈ 0.06 µg/mL) | 1.6 (≈ 0.98 µg/mL) | <=4 | <=4 | <=4 | 0.024 (≈ 0.0147 µg/mL) | 0.049 (≈ 0.03 µg/mL) | 0.049 (≈ 0.03 µg/mL) | 0.2 (≈ 0.123 µg/mL) | – |
| O=C(O)c1cn(C2CC2)c2cc(N3CCN(Cn4nc(-c5ccc(O)cc5)n(Cc5ccccc5)c4=S)CC3)c(F)cc2c1=O | 3.11 (≈ 1.95 µg/mL) | 1.56 (≈ 0.978 µg/mL) | 1.56 (≈ 0.978 µg/mL) | 0.19 (≈ 0.119 µg/mL) | 0.78 (≈ 0.489 µg/mL) | 0.19 (≈ 0.119 µg/mL) | 6.24 (≈ 3.91 µg/mL) | <=4 | <=4 | <=4 | 0.048 (≈ 0.0301 µg/mL) | 0.19 (≈ 0.119 µg/mL) | 0.024 (≈ 0.015 µg/mL) | 0.38 (≈ 0.238 µg/mL) | – |
| O=C(O)c1cn(C2CC2)c2cc(N3CCN(Cn4nc(-c5ccc(O)cc5)n(-c5ccc(Cl)cc5)c4=S)CC3)c(F)cc2c1=O | 0.76 (≈ 0.492 µg/mL) | 0.37 (≈ 0.239 µg/mL) | 0.093 (≈ 0.0602 µg/mL) | 0.18 (≈ 0.116 µg/mL) | 0.046 (≈ 0.0298 µg/mL) | 0.18 (≈ 0.116 µg/mL) | 1.51 (≈ 0.977 µg/mL) | <=4 | <=4 | <=4 | 0.011 (≈ 0.00712 µg/mL) | 0.093 (≈ 0.0602 µg/mL) | 0.012 (≈ 0.00777 µg/mL) | 0.18 (≈ 0.116 µg/mL) | – |
| COc1ccc(Cn2c(-c3ccc(O)cc3)nn(CN3CCN(c4cc5c(cc4F)c(=O)c(C(=O)O)cn5C4CC4)CC3)c2=S)cc1 | 2.97 (≈ 1.95 µg/mL) | 0.75 (≈ 0.493 µg/mL) | 0.75 (≈ 0.493 µg/mL) | 1.49 (≈ 0.979 µg/mL) | 0.18 (≈ 0.118 µg/mL) | 0.091 (≈ 0.0598 µg/mL) | 5.95 (≈ 3.91 µg/mL) | <=4 | <=4 | <=4 | 0.046 (≈ 0.0302 µg/mL) | 0.091 (≈ 0.0598 µg/mL) | 0.091 (≈ 0.0598 µg/mL) | 0.36 (≈ 0.236 µg/mL) | – |
| CN[C@H](CC(C)C)C(=O)N[C@H]1C(=O)N[C@@H](CC(N)=O)C(=O)N[C@H]2C(=O)N[C@H]3C(=O)N[C@H](C(=O)N[C@H](C(=O)O)c4cc(O)cc(O)c4-c4cc3ccc4O)[C@H](O)c3ccc(c(Cl)c3)Oc3cc2cc(c3O[C@@H]2O[C@H](CO)[C@@H](O)[C@H](O)[C@H]2O[C@H]2C[C@](C)(N)[C@H](O)[C@H](C)O2)Oc2ccc(cc2Cl)[C@H]1O [VANCOMYCIN] | – | – | 0.68 (≈ 0.986 µg/mL) | – | – | – | – | – | – | – | – | – | – | – | – |
